Results pooled from the literature.
JAK1 JH1: Tyrosine-protein kinase JAK1, JH1 (JAK1, Homo sapiens, UniProt P23458)
JAK1: Tyrosine-protein kinase JAK1 (JAK1, Homo sapiens, UniProt P23458)
JAK1 JH2: Tyrosine-protein kinase JAK1, JH2 (JAK1, Homo sapiens, UniProt P23458)

SMILES	target	read-out	mode	method	concentration	measurement	value
COc1cc(Nc2ncc(F)c(Nc3ccc4c(n3)NC(=O)C(C)(C)O4)n2)cc(OC)c1OC	JAK1 JH1	binding	–	competition with immobilised ligand	10 µM	inhibition	100%
Cn1cc(-c2cc(F)cc(N3CCn4c(cc5c4CCCC5)C3=O)c2CO)cc(Nc2ccc(N3CCN(C4COC4)CC3)cn2)c1=O	JAK1	enzyme activity	inhibitor	–	0.1 µM	inhibition	6%
O=c1[nH]c2ccccc2n1C1CCN(Cc2ccc(-c3[nH]c4cc5ncnc5cc4nc3-c3ccccc3)cc2)CC1	JAK1	cell-free assay	–	–	0.5 µM	remaining signal	94.6%
C#Cc1n[nH]c2c(-c3cn(C(C)c4ccccn4)c(=O)[nH]c3=O)cc(F)cc12 (centres unmarked)	JAK1	enzyme activity	inhibitor	–	1 µM	inhibition	-2.3%
Nc1ncc(-c2nc(N3CCOCC3)nc(N3CCOCC3)n2)c(C(F)F)n1	JAK1 JH1	binding	–	competition with immobilised ligand	10 µM	remaining binding	90%
Cn1cc(-c2cccc(N3CCc4c(sc5c4CC(C)(C)C5)C3=O)c2CO)cc(Nc2ccncn2)c1=O	JAK1	enzyme activity	inhibitor	–	1 µM	inhibition	-2%
Cn1cncc1[C@](O)(COc1ccc(C#N)cc1-c1ccc(OC(F)(F)F)cc1)c1ccc(C#N)cc1	JAK1 JH2	cell-free assay	–	competition with immobilised ligand	1 µM	remaining binding	70%
COc1ncccc1-c1cnn2ccc(N3CCN(C(=O)OC(C)C)CC3)nc12	JAK1	binding	–	competition with immobilised ligand	1 µM	remaining binding	100%
CC(C)(C)c1cc(C=C(C#N)C#N)cc(Br)c1O	JAK1	enzyme activity	inhibitor	–	0.5 µM	remaining activity	107%
Cc1nn(C)cc1-c1nc2c(N3CCN(Cc4ccc(Cl)cc4)CC3)c(Cl)cnc2[nH]1	JAK1 JH1	binding	–	competition with immobilised ligand	1 µM	remaining binding	46%
N#CC1(c2ccccn2)CCN(Cc2cc(C(=O)O)c(=O)n3ccccc23)CC1	JAK1 JH2	cell-free assay	–	competition with immobilised ligand	1 µM	remaining binding	84%
